An excerpt weighted towards active compounds, which were near 1.2% of everything screened.
CRFR2-BP antag: antagonists of CRF-BP/CRF-R2 complex, primary screen, cell-based, HEK293, calcium dye fluorescence, uHTS; CRF-induced calcium fluorescence; inhibition, % at 11.8 µM; 0.59% of 350,000 active;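 active means inhibition of the ligand-induced calcium signal above about 50% at the single tested concentration, limit read from the data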
DDE Tn7 FP inh: inhibitors of Tn7 peptide binding to fibrin DD(E), primary screen, biochemical, fluorescence polarization, human fibrin, Tn7 probe. 0.13% of 370,000 active. Fibrinogen beta chain (Homo sapiens), P02675. inhibition, % at 8.3 µM. FP displacement of FITC-Tn7 peptide from fibrin DD(E); 0% = median of compound wells per plate. AID 720508, 2013;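 active means inhibition above the mean of compounds falling within the control limits plus 3 SD of them, cut at about 14% in these data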;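 further: 0% = plate median of compound wells and 100% = 10 µM Aha-Tn7 peptide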
Target sequence (P02675 whole entry, looked up): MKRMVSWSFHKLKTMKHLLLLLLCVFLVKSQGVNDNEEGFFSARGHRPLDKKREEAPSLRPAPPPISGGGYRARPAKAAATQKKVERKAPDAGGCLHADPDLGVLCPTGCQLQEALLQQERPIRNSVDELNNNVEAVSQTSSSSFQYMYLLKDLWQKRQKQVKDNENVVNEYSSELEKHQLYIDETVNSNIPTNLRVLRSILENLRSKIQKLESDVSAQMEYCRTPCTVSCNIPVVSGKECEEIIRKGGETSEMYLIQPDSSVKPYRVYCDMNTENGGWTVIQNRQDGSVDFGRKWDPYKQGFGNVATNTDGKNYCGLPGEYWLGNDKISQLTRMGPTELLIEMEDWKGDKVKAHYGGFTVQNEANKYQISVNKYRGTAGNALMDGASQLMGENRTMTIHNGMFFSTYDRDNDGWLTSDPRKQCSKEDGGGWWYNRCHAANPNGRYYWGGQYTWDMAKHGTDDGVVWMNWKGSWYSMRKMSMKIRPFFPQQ
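Also added: labelled Tn7 tracer, 0.1 µM; Assay system: human fibrin DD(E) protein; Amount: 2 µM fibrin DD(E); Schedule: 10 min compound pre-incubation, 3 h probe incubation at room temperature; Repeats: one replicate per compound; Read-out basis: percent inhibition; Measured by: fluorescence polarization of the labelled Tn7 tracer.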
DDE Tn6 FP inh: inhibitors of Tn6 peptide binding to fibrin DD(E), primary screen, biochemical, fluorescence polarization, human fibrin, Tn6 probe | Fibrinogen beta chain (Homo sapiens), P02675 | 0.21% of 370,000 active | inhibition, % at 8.3 µM | Fibrin DD(E) TRITC-Tn6 fluorescence polarization displacement;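 active means inhibition above a per-campaign cutoff: mean of compounds within control limits plus 3 SD, cut at about 15% in these data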;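 further: 0% = median of all compound wells on the plate and 100% = blocking peptide control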
CRFBP-R2 agonist: agonists of CRF-BP/CRF-R2 complex, primary screen, cell-based, HEK293, calcium dye fluorescence, uHTS | CRF-binding protein / CRF receptor 2 complex (human) | calcium dye fluorescence (FLIPR); percent of saturating CRF peptide response | activation, % at 13.2 µM | 0.46% of 350,000 active | AID 588473, 2011;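 active means activation of at least 50%, plus an integration ratio under a set limit after plate pattern correction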;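 further: plate controls were neutral control wells without compound for no effect and CRF at EC100 for full effect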
The depositor's hits bear a star; . = no result shown.

SMILES	CRFR2-BP antag	DDE Tn7 FP inh	DDE Tn6 FP inh	CRFBP-R2 agonist
O=C(O)c1ccc(-n2ncc3c2/C(=C/c2cccc([N+](=O)[O-])c2)CC3)cc1	73*	0	-6	-6
Cc1cccc(NC(=O)CN2C(=O)S/C(=C\c3ccc(O)c([N+](=O)[O-])c3)C2=O)c1	20	4	-4	-1
O=C(COC(=O)c1ccc(S(=O)(=O)NCc2ccco2)cc1)Nc1ncc(Cl)cc1Cl	8	-2	2	1
COC(=O)c1c(NC(=O)c2ccco2)sc2c1CCN(C(C)C)C2	-5	-3	1	52*
O=C(O)c1cccc(S(=O)(=O)Nc2ccccc2Cc2ccccc2)c1	6	1	0	0
COc1ccc(OC)c(/C=C2/Sc3ccccc3C2=O)c1	-207	-4	-5	197*
CC(C)N1CCc2c(sc(NC(=O)c3ccc4ccccc4c3)c2C(N)=O)C1	-115	-13	-2	124*
COc1cccc2c1C(=O)c1c(O)c3c(c(O)c1C2=O)C[C@@](O)(C(=O)CO)C[C@@H]3O[C@H]1C[C@H](N)[C@@H](O)[C@H](C)O1	-113	.	.	60*
CN(C)S(=O)(=O)c1ccc2nc(COCc3nc4ccc(S(=O)(=O)N(C)C)cc4[nH]3)[nH]c2c1	.	-6	0	.
O[C@H](COc1ccc(OC(F)(F)F)cc1)CN1CCC(C(O)(c2ccccc2)c2ccccc2)CC1	.	-4	-7	.
CC(C)N(C(=O)[C@H]1C[C@H](CC(=O)NCCC2=CCCCC2)C(=O)N2CCc3c([nH]c4ccc(Cl)cc34)[C@]12C)C(C)C	65*	7	8	-3
O=C(NCCc1ccccc1)C1CCC(=O)N(Cc2ccc(Cl)cc2)C1 (stereo not drawn)	-8	-4	0	-1
O=C(Nc1ccc([N+](=O)[O-])cc1Cl)c1cc(Cl)ccc1O	87*	4	-2	61*
CCCCN1C(=O)/C(=C/C=C2/CC(C)(C)CN2C)SC1=S	-268	-40	5	196*
O=c1cc(C(F)(F)F)[nH]c2c(C(F)(F)F)cccc12	33	.	.	54*
COc1ccc(C(=O)NCCC2=CCCCC2)cc1[N+](=O)[O-]	-6	6	-3	-3
CCCCON1C(=O)c2cccc3cccc(c23)C1=O	99*	5	8	0
CCSc1nnc(NC(=O)C(CC)(C(F)(F)F)C(F)(F)F)s1	56*	-1	1	31
O=C(NNC(=S)NC(=O)C12CC3CC(CC(C3)C1)C2)c1ccncc1	-84	-1	4	139*
Cc1cccc(-n2c3nc(=O)[nH]c(=O)c-3cc3cc([N+](=O)[O-])ccc32)c1	-56	6	0	2
O=C1CC(c2ccco2)CC2=C1C=Nc1ccccc1N2 (stereo not drawn)	-15	2	1	1
O=C1C(NC(=O)N2c3ccccc3C=Cc3ccccc32)CCCCN1Cc1cccc(C(F)(F)F)c1 (stereo not drawn)	.	-4	-14	.
COc1cc(SC)ccc1C(=O)Nc1ncc(C)s1	105*	1	5	0
CCCn1cc(S(=O)(=O)c2ccc(OC)cc2)c(=O)c2cc(OCC)ccc21	-4	2	-2	-2
O=C1C(F)=CC(COC(c2ccccc2)(c2ccccc2)c2ccccc2)OC1n1cc(F)c(=O)[nH]c1=O (stereo not drawn)	-45	-8	4	55*
SMILES	CRFR2-BP antag	DDE Tn7 FP inh	DDE Tn6 FP inh	CRFBP-R2 agonist
COc1ccc(F)cc1-c1cc(C(C)=O)c2n(c1=O)CCC2	.	7	6	.
CCCC(=O)N1CCC[C@]2(CC[C@H](CCC#N)O2)C1	.	0	-3	.
COc1ccccc1-[n+]1c(C)cc(/C=C2\Sc3ccccc3N2C)cc1C	-169	-12	-3	175*
C/C(=N\NC(=O)c1ccc(Br)cc1)C1C(=O)c2ccccc2C1=O	55*	0	1	14
COc1ccc(C(=O)C2CCCN(Cc3cccn3-c3ccc(Cl)cn3)C2)c(OC)c1 (stereo not drawn)	-3	-5	-3	11
CCN1CCN(c2ccc(S(=O)(=O)N3CCOCC3)cc2NC(=O)c2ccccc2SC)CC1	-5	0	7	0
COc1ccc(/C=C(\C#N)C(=O)NCC2CCCO2)cc1OC (stereo not drawn)	-1	3	1	-1
Cn1c(CCNC(=O)c2ccco2)nc2cc(NC(=O)c3ccccc3)ccc21	-7	3	0	0
COc1ccc(-c2nc3ccc(Br)cn3c2CC(C)(C)C)cc1OC	.	9	0	.
Cc1ccc(Cn2nnc3c2-c2ccccc2S(=O)(=O)N(C2CC2)C3)cc1	.	1	6	.
COc1cc(/C=C2\SC(=O)N(c3cccc(Cl)c3)C2=O)cc([N+](=O)[O-])c1O	54*	2	3	-6
CC(=O)c1ccc(NC(=O)CN2CCN(S(=O)(=O)c3ccc4ccccc4c3)CC2)cc1	6	-5	5	1
CC(CCN1CCC(C(O)(c2ccccc2)c2ccccc2)CC1)Oc1ccccc1C#N (stereo not drawn)	.	-11	-7	.
CC(C)(C)NC(=O)C1CC1(c1ccccc1)c1ccccc1 (stereo not drawn)	16	3	9	-5
COc1ccc(/C=C2/SC(=S)N(c3ccc(S(=O)(=O)Nc4nccs4)cc3)C2=O)cc1	1	5	5	3
CC1C/C(=C/c2cccn2C)C(=O)/C(=C/c2cccn2C)C1 (stereo not drawn)	-184	5	1	128*
N#CNC(=Nc1cccc(F)c1)SCc1ccccc1	64*	-2	-1	36
Cc1ccc(S(=O)(=O)N2CCCCC2)cc1NC(=O)Cn1cnc2c1c(=O)n(C)c(=O)n2C	17	-11	-4	-2
CC1CCN(C(=O)C2CCN(S(=O)(=O)c3cccs3)CC2)CC1	106*	6	5	0
C=CCN1[C@H](C)COc2cc(N3CCCC3)ccc2S1(=O)=O	.	6	3	.
Cc1[nH]n(-c2ccccc2)c(=O)c1/C=N/N1C(=O)c2cccc3cccc(c23)C1=O	22	0	1	62*
CCC(C)C(=O)Nc1nnc(SCC(=O)NC(C)(C)C)s1 (stereo not drawn)	67*	4	7	0
O=C(NN1C(=O)CSC1=S)c1cccnc1	77*	-1	3	-2
Cn1c(=O)n(Cc2ccccc2Cl)c(=O)c2c1[nH]c(=S)n2C	10	-11	3	-1
O=c1cc(-c2ccccc2Cl)oc2c(NS(=O)(=O)c3cc(Cl)cc(Cl)c3O)ccc(O)c12	4	.	.	81*
CC(C)C(C#CC1CC1)NCc1ccc2c(c1)OCO2 (stereo not drawn)	.	4	5	.
COc1ccccc1NC(=O)O[C@@H]1CC[C@@]23CCCN2C(=O)CCC[C@H]3C1	.	-3	1	.
CCC(C)CNC(=O)CN1C(=O)C2CCCCN2C(=O)c2ccccc21 (stereo not drawn)	.	11	7	.

Assay outcomes: PubChem BioAssay, several laboratories
